The results in this text go back to the array DNA melting data of Ke et al. (doi:10.1101/2024.01.08.574731).

Series [1] can be described thus: folding enthalpy; higher = less favourable; fluorescence melt of hairpins on a sequencing array, two-state fit. Particulars: sodium 0.088 M. In a few lines:
(§1)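 To match UV melts, fitted temperatures were raised by 9.35 °C. These fits were bootstrapped two-state models that gave melting temperature and folding enthalpy, combined by inverse variance over four replicates. The input was normalised Cy3 fluorescence of library hairpins with annealed Cy3 and quencher oligos on a sequenced MiSeq flow cell, imaged in 50 mM Na-HEPES pH 8.0, 25 mM NaCl in 2.5 °C steps up to 60 °C.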

Series [2] is described as follows: melting temperature; fluorescence melt of hairpins on a sequencing array, two-state fit, raised by 9.35 °C to match UV melts. Particulars: sodium 0.088 M. Put shortly: as §1

In the case of GATATGGGAAACCATACC (.(((((....))))).), in series [1], the folding enthalpy is -15 kcal/mol. Further, the Tm in series [2] is 29.5 °C.
For GATATGGGAAACCGTATC ((((.((....)).)))), in series [1], the folding enthalpy was -32 kcal/mol. Further, the Tm in series [2] worked out at 43 °C.
In the same order, the values of GATATTGAAAAATATC ((((((....)))))) are -22.6 kcal/mol and 37 °C.
Turning to GATATTGCGAAAGCAATC (((..(((....)))))), the folding enthalpy in series [1] is -8.38 kcal/mol. Moreover, the Tm in series [2] worked out at 35.4 °C.
Consider GATATTGGAAACAATATC (((((((....))))))), for which, in series [1], the folding enthalpy was -45.2 kcal/mol. Further, in series [2], the Tm came out at 48.8 °C.
For the sequence GATCAAAAACTTGATC ((((((....)))))), in series [1], the folding enthalpy is -26.5 kcal/mol. For the same sequence, in series [2], the Tm came out at 34.9 °C.
For GATCAAAACTTTGATC ((((((....)))))) the same measures were -35.9 kcal/mol and 46.6 °C.
Regarding GATCAAAAGCTTGATC ((((((....)))))), the folding enthalpy in series [1] was -25.6 kcal/mol. Moreover, the Tm in series [2] amounted to 38 °C.
With GATCAAAATCTTGATC ((((((....)))))), the folding enthalpy in series [1] was -27.8 kcal/mol. Moreover, the Tm in series [2] stood at 39.9 °C.
For the sequence GATCAAACAGTTGATC ((((((....)))))), in series [1], the folding enthalpy was -25.8 kcal/mol. In addition, the Tm in series [2] came to 38.5 °C.
GATCAAACCCTTGATC ((((((....)))))): the folding enthalpy in series [1] is -33.4 kcal/mol. Besides, the Tm in series [2] came to 42.7 °C.
As to GATCAAACGTTGATC ((((((...)))))), the folding enthalpy in series [1] was -28.1 kcal/mol. The Tm in series [2] amounted to 39.5 °C.
In the case of GATCAAAGCTTGATC ((((((...)))))), the folding enthalpy in series [1] was -28.1 kcal/mol. For the same sequence, the Tm in series [2] was determined as 40.1 °C.
As for GATCAAATCATTGATC ((((((....)))))), in series [1], the folding enthalpy is -32.8 kcal/mol. The Tm in series [2] is 41.8 °C.
As for GATCAAATGTTTGATC ((((((....)))))), in series [1], the folding enthalpy is -34.6 kcal/mol. The Tm in series [2] was 45.1 °C.
For GATCAAATTCTTGATC ((((((....)))))) the same measures were -32.6 kcal/mol and 41.4 °C.
Take GATCAAATTTTGATC ((((((...)))))): in series [1], the folding enthalpy is -31.4 kcal/mol. Also, the Tm in series [2] came to 43 °C.
GATCAACACATTGATC ((((((....)))))): in series [1], the folding enthalpy was -36.9 kcal/mol. In addition, the Tm in series [2] is 44.9 °C.
In the case of GATCAACACGTTGATC ((((((....)))))), in series [1], the folding enthalpy is -40.2 kcal/mol. The Tm in series [2] worked out at 53.6 °C.
For the sequence GATCAACACTTGATC ((((((...)))))), the folding enthalpy in series [1] is -31.6 kcal/mol. Moreover, the Tm in series [2] was 40.5 °C.
In the same order, the values of GATCAACAGCTTGATC ((((((....)))))) are -29.1 kcal/mol and 39.5 °C.
As for GATCAACATCTTGATC ((((((....)))))), in series [1], the folding enthalpy was -28.1 kcal/mol. Besides, in series [2], the Tm was 41.5 °C.
As to GATCAACATGTTGATC ((((((....)))))), the folding enthalpy in series [1] was -56.2 kcal/mol. Further, the Tm in series [2] was determined as 54.7 °C.
As to GATCAACATTTTGATC ((((((....)))))), the folding enthalpy in series [1] was -31.1 kcal/mol. Also, the Tm in series [2] is 42.6 °C.
Turning to GATCAACCCCTTGATC ((((((....)))))), the folding enthalpy in series [1] was -35.2 kcal/mol. Besides, the Tm in series [2] is 45.5 °C.
In the case of GATCAACCTTTTGATC ((((((....)))))), in series [1], the folding enthalpy is -29.7 kcal/mol. The Tm in series [2] is 41.8 °C.
In the case of GATCAACGGTTTGATC ((((((....)))))), the folding enthalpy in series [1] is -30.1 kcal/mol. The Tm in series [2] came to 40.9 °C.
For the sequence GATCAACGTCTTGATC ((((((....)))))), the folding enthalpy in series [1] is -30.9 kcal/mol. In series [2], the Tm was determined as 42.6 °C.
Consider GATCAACTAATTGATC ((((((....)))))), for which the folding enthalpy in series [1] was -28.4 kcal/mol. In series [2], the Tm is 40.8 °C.
Regarding GATCAACTATTTGATC ((((((....)))))), in series [1], the folding enthalpy was -31.5 kcal/mol. Besides, in series [2], the Tm came to 42.4 °C.
For GATCAACTGTTGATC ((((((...)))))), in series [1], the folding enthalpy is -36.1 kcal/mol. The Tm in series [2] was 44.2 °C.
As to GATCAACTTCTTGATC ((((((....)))))), in series [1], the folding enthalpy was -30 kcal/mol. Besides, the Tm in series [2] came out at 43.9 °C.
On to GATCAAGAGGTTGATC ((((((....)))))), for which, in series [1], the folding enthalpy was -24.2 kcal/mol. In series [2], the Tm was 37.9 °C.
In the case of GATCAAGATTTGATC ((((((...)))))), the folding enthalpy in series [1] is -29.6 kcal/mol. For the same sequence, the Tm in series [2] came to 40.7 °C.
In the same order, the values of GATCAAGCATTGATC ((((((...)))))) are -47.9 kcal/mol and 52.1 °C.
Regarding GATCAAGCCGTTGATC ((((((....)))))), the folding enthalpy in series [1] is -29.4 kcal/mol. Besides, in series [2], the Tm came out at 46.5 °C.
For GATCAAGCTGTTGATC ((((((....)))))), in series [1], the folding enthalpy is -31.2 kcal/mol. Also, the Tm in series [2] is 42.7 °C.
Consider GATCAAGGCCTTGATC ((((((....)))))), for which the folding enthalpy in series [1] is -51.6 kcal/mol. Besides, in series [2], the Tm was determined as 55 °C.
